Reference: ChEMBL document CHEMBL1124674, “Chemical and biological properties of a new series of cis-diammineplatinum(II) antitumor agents containing three nitrogen donors: cis-[Pt(NH3)2(N-donor)Cl]+” (J Med Chem, 1989)

test system: Mus musculus; assay: Compound is tested against sarcoma 180 ascites (S180a) in female CFW mice, and evaluated for the best percent of increase in life span at optimal dose of 320 mg/kg; assay type: functional, organism-based; set-up: dose 320 mg/kg
Procedure, shortened: (§1)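 Female CFW mice (18-25 g) were inoculated ip with 2×10^6 S180a cells on day 0. Single ip dose in 0.5 mL water on day 1, over 6 dose-doublings up to 320 mg/kg, 6 mice per dose. Controls got water; the cisplatin control got 8 mg/kg in 0.15 M NaCl. Run for twice control MST, with survivors counted dead then. %ILS, ≥50% = active.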

cis[Pt(NH3)2(N3-cytidinepyridine)Cl]NO3 was tested, and the ILS was 30%.

test system: Mus musculus; assay: Compound is tested against sarcoma 180 ascites (S180a) in female CFW mice, and evaluated for the best percent of increase in life span at optimal dose of 80 mg/kg; assay type: functional, organism-based; set-up: dose 80 mg/kg; procedure, shortened: as §1

First: cis[Pt(NH3)2(N7-2,deoxyguanosine)Cl]NO3; H2O
Second: cis[Pt(NH3)2(N1-3-hydroxypyridine)Cl]Cl
The ILS of the first is higher: 88% for the first, 69% for the second.

First: cis[Pt(NH3)2(N1-6-methoxy-3-hydroxy-hydroxypyridine)Cl]Cl H2O
Second: cis[Pt(NH3)2(N1-cytisine)Cl]Cl
The ILS of the first is higher: 93% for the first, 92% for the second.

Compared with cis[Pt(NH3)2(N1-pyridine)Cl]Cl, “cis[Pt(NH3)2(N1-methyl isonicotinate)Cl]Cl” is higher in ILS: 26% for the first, 31% for the second.

First: cis[Pt(NH3)2(N1-4-bromopyridine)Cl]Cl
Second: [Pt(NH3)2(N1-pyridine)Cl]Cl
The ILS of the first is higher: 102% for the first, 17% for the second.

For cis[Pt(NH3)2(N3-2,deoxycytidine)Cl]Cl, the ILS was 85%.

test system: Mus musculus; assay: Compound is tested against sarcoma 180 ascites (S180a) in female CFW mice, and evaluated for the best percent of increase in life span at optimal dose of 160 mg/kg; assay type: functional, organism-based; set-up: dose 160 mg/kg; procedure, shortened: as §1

Compared with cis[Pt(NH3)2(N7-guanosine)Cl]NO3, “cis[Pt(NH3)2(N1-hydroxypyridine)Cl]Cl H2O” is higher in ILS: 79% for the first, 97% for the second.

Going from “cis[Pt(NH3)2(N3-1-beta-D-arabinofuranosylcytocin)Cl]NO3.H2O” to cis[Pt(NH3)2(N3-5-methylcytosine)Cl]NO3, the ILS rises from 51% to 84%.

In the case of “cis[Pt(NH3)2(N1-6-methyl-hydroxypyridine)Cl]Cl”, the ILS is reported as 93%.

test system: Mus musculus; assay: Compound is tested against sarcoma 180 ascites (S180a) in female CFW mice, and evaluated for the best percent of increase in life span at optimal dose of 8 mg/kg; assay type: functional, organism-based; set-up: dose 8 mg/kg; procedure, shortened: as §1

With CISPLATIN the ILS was 81%.

test system: Mus musculus; assay: Compound is tested against sarcoma 180 ascites (S180a) in female CFW mice, and evaluated for the best percent of increase in life span at optimal dose of 40 mg/kg; assay type: functional, organism-based; set-up: dose 40 mg/kg; procedure, shortened: as §1

First: cis[Pt(NH3)2(N1-4-methylpyridine)Cl]Cl
Second: cis[Pt(NH3)2(N3-1-methylcytosine)Cl]NO3
The ILS of the first is higher: 83% for the first, 73% for the second.

Compared with cis[Pt(NH3)2(N1-pyridine)Cl]Cl, cis[Pt(NH3)2(N1-4-chloropyridine)Cl]Cl is lower in ILS: 103% for the first, 77% for the second.
